Results as given in ChEMBL document CHEMBL3414431, “Synthesis, biological evaluation and molecular docking of some substituted pyrazolines and isoxazolines as potential antimicrobial agents” (2015).
Converted amounts (≈) assume the structure as drawn.

Key:
Aspergillus fumigatus [1] = assay: Antimicrobial activity against Aspergillus fumigatus ATCC 1022 assessed as diameter of zone of inhibition at 2 mg/ml after 24 hrs by agar well diffusion method; assay type: functional; conditions: ATCC 1022, 24 h, read-out: DIZ
In short: (§1)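 Agar well diffusion. Fungi were grown on Sabouraud dextrose agar and bacteria on nutrient agar (peptone, beef extract, NaCl, agar), with the inoculum spread over the medium. Wells were bored and filled with test drug at 2.0 mg/ml in DMSO. Plates sat 1 h at room temperature for diffusion, then 37 °C for 24 h. Inhibition zone diameter (mm, including well) is reported as mean ± SEM.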

Candida albicans [2] = assay: Antimicrobial activity against Candida albicans ATCC 12031 assessed as diameter of zone of inhibition at 2 mg/ml after 24 hrs by agar well diffusion method; assay type: functional; conditions: ATCC 12031, 24 h, read-out: DIZ; in short: as §1
Aspergillus flavus [3] = assay: Antimicrobial activity against Aspergillus flavus ATCC 9643 assessed as diameter of zone of inhibition at 2 mg/ml after 24 hrs by agar well diffusion method; assay type: functional; conditions: ATCC 9643, 24 h, read-out: DIZ; in short: as §1
Escherichia coli = assay: Antimicrobial activity against Escherichia coli ATCC 25922 assessed as diameter of zone of inhibition at 2 mg/ml after 24 hrs by agar well diffusion method; assay type: functional; conditions: ATCC 25922, 24 h, read-out: DIZ; in short: as §1
Aspergillus versicolor [4] = assay: Antimicrobial activity against Aspergillus versicolor ATCC 10072 after 48 hrs by two-fold serial dilution method; assay type: functional; conditions: ATCC 10072, 48 h
In short: (§2)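 Two-fold serial broth dilution of compounds, 100 down to 3.125 (six levels). Each was inoculated with fungal suspension at 10^6 CFU/mL in suitable broth and incubated at 37 °C for 48 h. Growth was judged by turbidity to assign the minimum inhibitory concentration.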

Aspergillus fumigatus [5] = assay: Antimicrobial activity against Aspergillus fumigatus ATCC 1022 after 48 hrs by two-fold serial dilution method; assay type: functional; conditions: ATCC 1022, 48 h; in short: as §2
Aspergillus flavus [6] = assay: Antimicrobial activity against Aspergillus flavus ATCC 9643 after 48 hrs by two-fold serial dilution method; assay type: functional; conditions: ATCC 9643, 48 h; in short: as §2
Aspergillus versicolor [7] = assay: Antimicrobial activity against Aspergillus versicolor ATCC 10072 assessed as diameter of zone of inhibition at 2 mg/ml after 24 hrs by agar well diffusion method; assay type: functional; conditions: ATCC 10072, 24 h, read-out: DIZ; in short: as §1
Candida albicans [8] = assay: Antimicrobial activity against Candida albicans ATCC 12031 after 48 hrs by two-fold serial dilution method; assay type: functional; conditions: ATCC 12031, 48 h; in short: as §2
Staphylococcus aureus [9] = assay: Antimicrobial activity against Staphylococcus aureus ATCC 25923 assessed as diameter of zone of inhibition at 2 mg/ml after 24 hrs by agar well diffusion method; assay type: functional; conditions: ATCC 25923, 24 h, read-out: DIZ; in short: as §1
Staphylococcus aureus [10] = assay: microbe, parasite or virus in culture; conditions: ATCC 25923, 24 h, read-out: DIZ
Aspergillus versicolor [11] = assay: Antimicrobial activity against Aspergillus versicolor ATCC 10072 assessed as diameter of zone of inhibition at 20 microg/disc after 24 hrs by agar well diffusion method; assay type: functional; conditions: ATCC 10072, 24 h, read-out: DIZ
In short: (§3)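 Fungal inoculum spread on Sabouraud dextrose agar. 6 mm wells bored and filled with test drug at 2.0 mg/ml in DMSO (stock-as-added). Plates held 1 h at room temperature for diffusion, then incubated at 37 °C for 24 h. Inhibition zone diameter measured in mm, including well diameter. Reported as mean ± SEM.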

Candida albicans [12] = assay: Antimicrobial activity against Candida albicans ATCC 12031 assessed as diameter of zone of inhibition at 20 microg/disc after 24 hrs by agar well diffusion method; assay type: functional; conditions: ATCC 12031, 24 h, read-out: DIZ; in short: as §3
Aspergillus flavus [13] = assay: Antimicrobial activity against Aspergillus flavus ATCC 9643 assessed as diameter of zone of inhibition at 20 microg/disc after 24 hrs by agar well diffusion method; assay type: functional; conditions: ATCC 9643, 24 h, read-out: DIZ; in short: as §3
Aspergillus fumigatus [14] = assay: Antimicrobial activity against Aspergillus fumigatus ATCC 1022 assessed as diameter of zone of inhibition at 20 microg/disc after 24 hrs by agar well diffusion method; assay type: functional; conditions: ATCC 1022, 24 h, read-out: DIZ; in short: as §3

Structure (SMILES)	zone of inhibition at 2000 µg/mL (Aspergillus fumigatus [1]) [mm]	zone of inhibition at 2000 µg/mL (Candida albicans [2]) [mm]	zone of inhibition at 2000 µg/mL (Aspergillus flavus [3]) [mm]	zone of inhibition at 2000 µg/mL (Escherichia coli) [mm]	MIC (Aspergillus versicolor [4]) [µg/mL]	MIC (Aspergillus fumigatus [5]) [µg/mL]	MIC (Aspergillus flavus [6]) [µg/mL]	zone of inhibition at 2000 µg/mL (Aspergillus versicolor [7]) [mm]	MIC (Candida albicans [8]) [µg/mL]	zone of inhibition at 2000 µg/mL (Staphylococcus aureus [9]) [mm]	zone of inhibition at 25 µg/disc (Staphylococcus aureus [10]) [mm]	zone of inhibition at 20 µg/disc (Aspergillus versicolor [11]) [mm]	zone of inhibition at 20 µg/disc (Candida albicans [12]) [mm]	zone of inhibition at 20 µg/disc (Aspergillus flavus [13]) [mm]	zone of inhibition at 20 µg/disc (Aspergillus fumigatus [14]) [mm]
COc1ccc(C2CC(c3c(O)cc(C)c(Cl)c3C)=NN2)cc1 (centres undefined)	18	18	12	8	25 (≈ 75.6 µM)	25 (≈ 75.6 µM)	6.25 (≈ 18.9 µM)	13	50 (≈ 151 µM)	11	–	–	–	–	–
Cc1cc(O)c(C2=NNC(c3cccc(O)c3)C2)c(C)c1Cl (centres undefined)	20	23	21	9	6.25 (≈ 19.7 µM)	12.5 (≈ 39.5 µM)	3.12 (≈ 9.86 µM)	21	12.5 (≈ 39.5 µM)	11	–	–	–	–	–
Cc1cc(O)c(C2=NNC(c3ccc(N(C)C)cc3)C2)c(C)c1Cl (centres undefined)	18	18	13	8	12.5 (≈ 36.4 µM)	12.5 (≈ 36.4 µM)	6.25 (≈ 18.2 µM)	13	12.5 (≈ 36.4 µM)	12	–	–	–	–	–
COc1ccc(C2CC(c3c(O)cc(C)c(Cl)c3C)=NN2)cc1OC (centres undefined)	21	20	17	8	12.5 (≈ 34.6 µM)	12.5 (≈ 34.6 µM)	25 (≈ 69.3 µM)	16	12.5 (≈ 34.6 µM)	11	–	–	–	–	–
COc1cc(C2CC(c3c(O)cc(C)c(Cl)c3C)=NN2)cc(OC)c1OC (centres undefined)	21	20	15	9	12.5 (≈ 32 µM)	12.5 (≈ 32 µM)	12.5 (≈ 32 µM)	16	12.5 (≈ 32 µM)	10	–	–	–	–	–
Cc1cc(O)c(C2=NOC(c3ccccc3)C2)c(C)c1Cl (centres undefined)	21	22	15	8	25 (≈ 82.8 µM)	12.5 (≈ 41.4 µM)	6.25 (≈ 20.7 µM)	17	25 (≈ 82.8 µM)	11	–	–	–	–	–
COc1ccc(C2CC(c3c(O)cc(C)c(Cl)c3C)=NO2)cc1 (centres undefined)	16	22	16	8	25 (≈ 75.3 µM)	25 (≈ 75.3 µM)	6.25 (≈ 18.8 µM)	15	12.5 (≈ 37.7 µM)	11	–	–	–	–	–
Cc1cc(O)c(C2=NOC(c3ccc(Cl)cc3)C2)c(C)c1Cl (centres undefined)	20	22	20	7	12.5 (≈ 37.2 µM)	6.25 (≈ 18.6 µM)	12.5 (≈ 37.2 µM)	21	12.5 (≈ 37.2 µM)	12	–	–	–	–	–
Cc1cc(O)c(C2=NOC(c3ccccc3Cl)C2)c(C)c1Cl (centres undefined)	21	23	20	8	12.5 (≈ 37.2 µM)	6.25 (≈ 18.6 µM)	12.5 (≈ 37.2 µM)	20	12.5 (≈ 37.2 µM)	11	–	–	–	–	–
COc1ccc(C2CC(c3c(O)cc(C)c(Cl)c3C)=NO2)cc1OC (centres undefined)	15	21	15	9	12.5 (≈ 34.5 µM)	6.25 (≈ 17.3 µM)	12.5 (≈ 34.5 µM)	14	12.5 (≈ 34.5 µM)	10	–	–	–	–	–
COc1cc(C)c(Cl)c(C)c1C(=O)C1=NNCC1c1ccccc1 (centres undefined)	20	19	21	8	12.5 (≈ 36.5 µM)	6.25 (≈ 18.2 µM)	6.25 (≈ 18.2 µM)	19	25 (≈ 72.9 µM)	10	–	–	–	–	–
COc1ccccc1C1CNN=C1C(=O)c1c(OC)cc(C)c(Cl)c1C (centres undefined)	18	21	19	8	12.5 (≈ 33.5 µM)	12.5 (≈ 33.5 µM)	6.25 (≈ 16.8 µM)	20	12.5 (≈ 33.5 µM)	9	–	–	–	–	–
COc1cc(C)c(Cl)c(C)c1C(=O)C1=NNCC1c1ccccc1[N+](=O)[O-] (centres undefined)	20	20	19	9	12.5 (≈ 32.2 µM)	12.5 (≈ 32.2 µM)	12.5 (≈ 32.2 µM)	19	25 (≈ 64.5 µM)	10	–	–	–	–	–
O=C(O)c1cn(C2CC2)c2cc(N3CCNCC3)c(F)cc2c1=O [CIPROFLOXACIN]	–	–	–	–	–	–	–	–	–	–	24	–	–	–	–
OC(Cn1cncn1)(Cn1cncn1)c1ccc(F)cc1F [FLUCONAZOLE]	–	–	–	–	3.12 (≈ 10.2 µM)	12.5 (≈ 40.8 µM)	12.5 (≈ 40.8 µM)	–	12.5 (≈ 40.8 µM)	–	–	21	21	21	22
